Assay outcomes: PubChem, The Scripps Research Institute Molecular Screening Center
TAAR1 antag: antagonists of human TAAR1; Q96RJ0; CHO RD-HGA16 TAAR1, Fluo-8 calcium fluorescence, antagonist; inhibition, % at 3 µM; 360,000 tested, 1.5% active; AID 624466;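 active = inhibition above a per-plate cutoff, the mean inhibition of test compounds on that plate plus 3 SD, cut at about 49% in these data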
Target sequence (Q96RJ0 whole entry, looked up): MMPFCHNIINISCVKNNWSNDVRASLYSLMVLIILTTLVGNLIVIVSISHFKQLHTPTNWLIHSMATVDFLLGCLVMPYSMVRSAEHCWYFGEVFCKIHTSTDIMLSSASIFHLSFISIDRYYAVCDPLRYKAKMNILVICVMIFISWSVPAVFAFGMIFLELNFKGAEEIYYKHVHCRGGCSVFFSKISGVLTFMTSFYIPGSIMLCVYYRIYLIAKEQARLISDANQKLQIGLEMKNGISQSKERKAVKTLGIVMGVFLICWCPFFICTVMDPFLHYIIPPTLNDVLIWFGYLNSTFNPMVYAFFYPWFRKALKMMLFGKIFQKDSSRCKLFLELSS
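Test system: hTAAR1-expressing CHO RD-HGA16 cells, Gα16-coupled; Probe or stimulus: EC80 β-phenethylamine stimulus; Compound dosing: single nominal final test compound concentration of 3 µM; Timing: 140 s kinetic read after compound, 140 s after agonist; Signal: Fluo-8 calcium-sensitive fluorescence; Measure: % inhibition of agonist calcium response; Controls: DMSO and EC80 PEA controls.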
TAAR1 ag: human TAAR1 agonism | CHO RD-HGA16 TAAR1, Fluo-8 calcium fluorescence; vehicle wells 0%, saturating PEA agonist 100% | activation, % at 3 µM | 360,000 tested, 0.99% active | Q96RJ0;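 active = activation above the mean activation of all test compounds in the run plus 3 SD, cut at about 38% in these data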
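Test system: RD-HGA16 (CHO) cells co-expressing Gα16 and hTAAR1; dosing: one-point dosing at 3 µM (nominal); timing: 17-24 h seeding, 75 min 37 °C dye, 30 min RT; signal: kinetic Fluo-8 calcium fluorescence; read-out basis: % activation relative to PEA EC100 response; controls: DMSO and PEA EC100; replicates: n 1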
OXTR ag: human OXTR agonism; CHO-OTR cells, Fluo-8 calcium fluorescence; normalized: DMSO 0%, oxytocin 100%; AID 2435; activation, % at 3 µM; 320,000 tested, 0.32% active;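 active = activation above the mean of all tested compounds plus 3 SD, cutoff set per screening run, cut at about 20% in these data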;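 also: peak over basal fluorescence ratio from a 100 s FLIPR kinetic read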
V1R ag counter: counter-screen for oxytocin receptor agonists: human V1a receptor agonists; CHO-V1R cells, Fluo-8 calcium fluorescence, agonist mode; 0% DMSO, 100% 3 nM vasopressin; activation, % at 3 µM; 320,000 tested, 0.25% active; AID 2797;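 active = activation above the mean activation of all tested compounds plus 3 SD, per screening run, cut at about 20% in these data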;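 also: signal is peak over basal fluorescence ratio across a 100 second FLIPR read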
OXTR potentiator: potentiators of human oxytocin receptor; CHO-OTR cells, Fluo-8 calcium fluorescence, potentiator mode; 0% = oxytocin EC15, 100% = EC100; activation, % at 3 µM; P30559; 320,000 tested, 0.061% active; AID 2445;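 active = activation above that plate's cutoff, the mean activation of tested compounds plus 3 SD, cut at about 6.6% in these data, passing the limit was not always enough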
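Material: human OTR in CHO cells. Compound: 3.0 µM, one dose. Timing: compound 6 min at room temperature before oxytocin, 100 s read. Evaluation: % activation of max/min ratio relative to oxytocin controls. Replication: single well per compound, singlicate. Signal: Fluo-8 calcium dye fluorescence.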
Hits are given with their value; - = inactive; . = not tested or not shown. Hits are enriched below; roughly 2.3% of the tested compounds scored in any of these assays.

SMILES | TAAR1 antag | TAAR1 ag | OXTR ag | V1R ag counter | OXTR potentiator
CC(C)c1ccc(N=c2c([N+](=O)[O-])nn(-c3ccc4c(c3)OCCO4)n2O)cc1 | 64 | - | - | - | -
CCOC(=O)c1sc(NC(=O)Nc2ccc(F)cc2)nc1C | 62 | - | - | - | -
Cc1cccc(NC(=O)c2nc[nH]c2C(=O)N2CCN(C(=O)OC(C)(C)C)CC2)c1 | - | - | - | - | -
Cc1ccc(SCc2c(C(=O)N/N=C/c3cccs3)nnn2-c2nonc2N)cc1 | 62.1 | - | . | . | .
Cc1ccc(CNC(=O)Cn2nnc(C(=O)Nc3cccc(C)c3C)c2N)cc1 | - | - | - | - | -
CC1C(=O)N(Cc2ccccc2F)c2ccccc2N1C(=O)c1c(F)cccc1F (centres undefined) | 52 | - | - | - | -
O=C(NCCc1cccs1)C1CC(c2cccc([N+](=O)[O-])c2)=NO1 (centres undefined) | 49 | - | - | - | -
Cc1ccc(Nc2cc(C)nc3nc(C)nn23)cc1 | - | - | - | - | 12
O=S1(=O)C=C(Sc2ccc(Cl)cc2)c2ccccc2C1Cc1ccc(F)cc1 (centres undefined) | - | - | . | . | .
S=C(NCCC(c1ccccc1)c1ccccc1)Nc1ccccc1Cl | 50 | - | - | - | -
O=C(COC(=O)c1cc[n+]([O-])cc1)Nc1cccc(F)c1 | - | - | - | - | -
Cc1cccc2sc(N(CCN(C)C)C(=O)C3CCN(S(=O)(=O)c4cccs4)CC3)nc12 | - | 39 | - | - | -
Cc1ccccc1OCCOc1cccc(/C=N/NC(=O)Cc2nnc(N)s2)c1 | 49 | - | - | - | -
O=[N+]([O-])c1cccc(-c2c(-c3ccccc3)ncc3ccc(F)cc23)c1 | - | - | - | - | -
CC1CN(C(=O)c2ccc(S(=O)(=O)Nc3cccc(C(F)(F)F)c3)cc2)CC(C)O1 (centres undefined) | - | 58.9 | 25.8 | 21.4 | -
COc1ccc(S(=O)(=O)N(C)[C@H]2C[C@H]3c4cc(-c5ccccc5)ccc4CCN3C(=O)[C@H]2[C@H](C)O)cc1 | 56 | - | . | . | .
Cc1cc(C)nc(-n2nc(C)cc2NC(=O)CN2CCc3ccccc3C2)n1 | - | 43 | - | - | -
O=C(CNC(=O)c1ccccc1)OCC(=O)c1c[nH]c2ccccc12 | - | 39.7 | - | - | -
CCOc1ccccc1C1NC(=O)c2ccccc2N1 (centres undefined) | - | - | . | . | .
Cc1ccc(NC(=O)CN(C)CC(=O)Nc2cccc(F)c2)cc1S(=O)(=O)N1CCCCCC1 | 50.2 | - | - | - | -
O=C(C1CCN(S(=O)(=O)c2ccc(Br)cc2)CC1)N1CCOCC1 | - | - | - | - | -
Cc1ccc(S(=O)(=O)N2C[C@H]3C(=O)C[C@@H]4C(=O)N(c5ccccc5)C(=O)[C@@H]4[C@@H]3C[C@H]2c2cccc(Cl)c2)cc1 | 60 | - | . | . | .
CC(C)Cc1ccc(C(C)NC(=O)Cc2ccc(S(=O)(=O)N3CCOCC3)s2)cc1 (centres undefined) | - | 38 | - | - | -
COc1ccc(CN(C)CC(=O)Nc2ccc(Cl)cc2F)c(OC)c1 | - | - | - | - | -
O=C(NNc1ccc([N+](=O)[O-])cc1)Nc1ccccc1 | - | - | - | - | -
SMILES | TAAR1 antag | TAAR1 ag | OXTR ag | V1R ag counter | OXTR potentiator
O=C(COc1ccc(F)cc1)NN1C(=O)CSC1=S | - | - | - | - | -
O=C(OCc1nnc(-c2ccc(Br)cc2)o1)c1cncc(Br)c1 | - | - | - | - | -
O=C1NCCOc2ccccc21 | - | - | . | . | .
O=C(OCc1cc(Cl)ccc1OC(F)F)c1cc(S(=O)(=O)O)ccc1O | - | - | . | . | .
O=C(Cc1cccs1)N(Cc1cccs1)C1(C(=O)NC2CCCC2)CCCCC1 | - | - | 24 | 28 | -
COc1ccccc1CNc1nc(Nc2cccc(-c3cnco3)c2)c2sccc2n1 | 75.9 | - | . | . | .
O=C(Nc1ccc(-c2noc(-c3cccs3)n2)cc1)c1cccnc1 | 56 | - | - | - | -
CN(CC(=O)Nc1cccc(F)c1)CC(=O)Nc1cccc2ccccc12 | 58.8 | 45.8 | - | - | -
Cc1ccc(NC(=O)c2ccc(CSc3nnc(-c4ccncc4)n3C)cc2)cc1 | - | - | - | - | -
O=C(c1cc(-c2ccc(Br)cc2)nc2ccccc12)N1CCN(c2ccccc2O)CC1 | 55 | - | - | - | -
CCc1nc2ccc(C(=O)NCc3ccccc3OC)cn2c1N(C)Cc1ccc(OC)cc1 | 51 | - | . | . | .
O=C(NC1=C(Nc2ccc(Cl)cc2)C(=O)c2ccccc2C1=O)c1ccccc1 | - | - | - | - | -
CCCOc1ccc(CCc2n[nH]c(=S)n2Cc2ccccc2)cc1 | 51 | - | - | - | -
COc1cc2cc(CN(Cc3nnnn3Cc3ccco3)C3CCCCC3)c(=O)[nH]c2cc1OC | - | - | - | - | -
S=C(NCc1ccc(Cl)cc1)NC1CCN(Cc2ccccc2)CC1 | - | 51 | - | - | -
CCN(CC(=O)Nc1ccc(NC(C)=O)cc1)C(=O)/C=C/c1cn(-c2ccccc2)nc1-c1cccs1 | 58.3 | - | - | - | -
CCN(CC)C(=O)C1=C(C)N(CCC2=CCCCC2)C(=O)C(CC(=O)NCCc2ccccn2)C1 (centres undefined) | - | - | . | . | .
CCC1(c2ccccc2)NC(=O)N(CC(=O)N2CCc3ccccc32)C1=O (centres undefined) | - | - | - | - | -
COc1ccc(C(=O)/C=C/Nc2ccc(S(=O)(=O)Nc3cccc(C(C)=O)c3)cc2)cc1 | 56 | - | - | - | -
Cc1ccc(S(=O)(=O)N2CCOCC2)cc1NC(=O)c1cc(-c2ccccn2)nc2ccccc12 | 49 | - | - | - | -
COc1ccc(CN2C(=O)CCC2(C)c2nnnn2Cc2ccccc2)cc1OC (centres undefined) | - | - | . | . | .
O=C(Nc1ccc(Nc2ccccc2)cc1)c1ccc(Br)cc1 | - | - | - | - | -
COc1cc(OC)cc(N(C(=O)CNC(=O)c2ccco2)C(C(=O)NCC2CCCO2)c2ccccc2)c1 (centres undefined) | 52.0 | - | - | - | -
O=C(CCSc1nc(-c2ccco2)cc(C(F)(F)F)n1)NCCc1ccccc1 | - | - | - | - | -
CC1=CC(C)[C@H](/C=N/n2c(=O)[nH]c3c([nH]c4ccc(Br)cc43)c2=O)C(C)C1 (some centres undefined) | - | - | - | - | -
CCN1C(=NCc2cc(OC)c(OC)c(OC)c2)N[C@@H](c2ccccc2)C(C(=O)OC)=C1C | . | . | - | - | -
COc1ccc(C)cc1NC(=O)CC1COc2ccccc2O1 (centres undefined) | - | - | - | - | -
NC(=O)c1cccc(-c2coc3c(C(=O)NCc4cccnc4)cccc23)c1 | - | - | . | . | .
